System: Zika virus
Assay: not given
Settings: vero e6; call rule not given here

SMILES | IC50
CC(C)(C)C(=O)Nc1nc(C(F)(F)F)c(-c2csc(Nc3cc(C(=O)O)cc(C(F)(F)F)c3)n2)s1 | Not Active

System: Enterococcus faecium
Assay: Antibacterial activity against Vancomycin resistant Enterococcus faecium SI-1831 assessed as reduction in microbial growth measured after 18 hrs by CLSI based broth microdilution method
Assay type: functional
Settings: not given
Outline: (§1)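 Gram-positive clinical isolates; compounds dissolved in DMSO (50 mg mL−1 stock) and diluted in medium; MIC by CLSI broth microdilution in Mueller–Hinton medium, inoculum 5 × 10^4 CFU per well, read after 18 h at 35 ± 2 °C; triplicate.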

SMILES | MIC [µg/mL]
CC(C)(C)C(=O)Nc1nc(C(F)(F)F)c(-c2csc(Nc3cc(C(=O)O)cc(C(F)(F)F)c3)n2)s1 | 16

System: enterovirus D68
Assay: microbe, parasite or virus in culture
Settings: Enterovirus D, HeLa, 48 h

SMILES | IC50 [µM]
CC(C)(C)C(=O)Nc1nc(C(F)(F)F)c(-c2csc(Nc3cc(C(=O)O)cc(C(F)(F)F)c3)n2)s1 | 4.18

System: Staphylococcus epidermidis
Assay: Antibacterial activity against linezolid-resistant Staphylococcus epidermidis SI-1266 assessed as reduction in microbial growth measured after 18 hrs by CLSI based broth microdilution method
Assay type: functional
Settings: not given
Outline: as §1

SMILES | MIC [µg/mL]
CC(C)(C)C(=O)Nc1nc(C(F)(F)F)c(-c2csc(Nc3cc(C(=O)O)cc(C(F)(F)F)c3)n2)s1 | 16

System: Staphylococcus haemolyticus
Assay: Antibacterial activity against oxacillin-resistant Staphylococcus haemolyticus SI-6/2011 assessed as reduction in microbial growth measured after 18 hrs by CLSI based broth microdilution method
Assay type: functional
Settings: not given
Outline: as §1

SMILES | MIC [µg/mL]
CC(C)(C)C(=O)Nc1nc(C(F)(F)F)c(-c2csc(Nc3cc(C(=O)O)cc(C(F)(F)F)c3)n2)s1 | 16

System: Enterococcus faecium
Assay: Antibacterial activity against Vancomycin/teicoplanin resistant Enterococcus faecium SI-759 assessed as reduction in microbial growth measured after 18 hrs by CLSI based broth microdilution method
Assay type: functional
Settings: not given
Outline: as §1

SMILES | MIC [µg/mL]
CC(C)(C)C(=O)Nc1nc(C(F)(F)F)c(-c2csc(Nc3cc(C(=O)O)cc(C(F)(F)F)c3)n2)s1 | 16

System: Bacillus subtilis
Assay: Antibacterial activity against Bacillus subtilis ATCC 6633 assessed as reduction in microbial growth measured after 18 hrs by CLSI based broth microdilution method
Assay type: functional
Settings: not given
Outline: (§2)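 MIC by CLSI broth microdilution in Mueller–Hinton medium, triplicate. Inoculum 5 × 10^4 CFU per well. Compounds taken up in DMSO (50 mg mL−1 stock) and diluted in medium. Read after 18 h at 35 ± 2 °C.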

SMILES | MIC [µg/mL]
CC(C)(C)C(=O)Nc1nc(C(F)(F)F)c(-c2csc(Nc3cc(C(=O)O)cc(C(F)(F)F)c3)n2)s1 | 16

System: Enterococcus faecalis
Assay: Bactericidal activity against Enterococcus faecalis ATCC 29212 assessed as reduction in microbial growth measured after 18 hrs by CLSI based broth microdilution method
Assay type: functional
Settings: not given
Outline: (§3)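 MBC by CLSI broth microdilution in Mueller–Hinton medium, triplicate. Inoculum 5 × 10^4 CFU per well. Read after 18 h at 35 ± 2 °C.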

SMILES | MBC [µg/mL]
CC(C)(C)C(=O)Nc1nc(C(F)(F)F)c(-c2csc(Nc3cc(C(=O)O)cc(C(F)(F)F)c3)n2)s1 | > 32

System: Enterococcus faecalis
Assay: Antibacterial activity against Enterococcus faecalis ATCC 29212 assessed as reduction in microbial growth measured after 18 hrs by CLSI based broth microdilution method
Assay type: functional
Settings: not given
Outline: as §2

SMILES | MIC [µg/mL]
CC(C)(C)C(=O)Nc1nc(C(F)(F)F)c(-c2csc(Nc3cc(C(=O)O)cc(C(F)(F)F)c3)n2)s1 | 32

System: Enterococcus faecium
Assay: Bactericidal activity against Vancomycin resistant Enterococcus faecium SI-3856B assessed as reduction in microbial growth measured after 18 hrs by CLSI based broth microdilution method
Assay type: functional
Settings: not given

SMILES | MBC [µg/mL]
CC(C)(C)C(=O)Nc1nc(C(F)(F)F)c(-c2csc(Nc3cc(C(=O)O)cc(C(F)(F)F)c3)n2)s1 | > 64

System: Escherichia coli
Assay: Synergistic antibacterial activity against Escherichia coli CCUGT incubated for 18 to 24 hrs in presence of colistin by broth microdilution method
Assay type: functional
Settings: time 18-24 hrs

SMILES | MAC [µg/mL]
CC(C)(C)C(=O)Nc1nc(C(F)(F)F)c(-c2csc(Nc3cc(C(=O)O)cc(C(F)(F)F)c3)n2)s1 | >64

System: Staphylococcus haemolyticus
Assay: Bactericidal activity against oxacillin-resistant Staphylococcus haemolyticus SI-6/2011 assessed as reduction in microbial growth measured after 18 hrs by CLSI based broth microdilution method
Assay type: functional
Settings: not given

SMILES | MBC [µg/mL]
CC(C)(C)C(=O)Nc1nc(C(F)(F)F)c(-c2csc(Nc3cc(C(=O)O)cc(C(F)(F)F)c3)n2)s1 | > 64

System: not listed separately
Assay: Cytotoxicity against african green monkey Vero E6 cells assessed as reduction in cell viability by MTT assay
Assay type: toxicity, cell-based
Settings: chlorocebus sabaeus, Vero E6 cells (Vero C1008)
Outline: (§4)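 MTT viability on HeLa or VeroE6 cells, run in parallel with the antiviral assays. CC50 from variable-slope sigmoidal dose–response regression.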

SMILES | CC50 [µM]
CC(C)(C)C(=O)Nc1nc(C(F)(F)F)c(-c2csc(Nc3cc(C(=O)O)cc(C(F)(F)F)c3)n2)s1 | > 50

System: Enterococcus faecium
Assay: Bactericidal activity against Vancomycin/teicoplanin resistant Enterococcus faecium SI-759 assessed as reduction in microbial growth measured after 18 hrs by CLSI based broth microdilution method
Assay type: functional
Settings: not given

SMILES | MBC [µg/mL]
CC(C)(C)C(=O)Nc1nc(C(F)(F)F)c(-c2csc(Nc3cc(C(=O)O)cc(C(F)(F)F)c3)n2)s1 | > 64

System: Enterococcus faecium
Assay: Antibacterial activity against Vancomycin resistant Enterococcus faecium SI-3856B assessed as reduction in microbial growth measured after 18 hrs by CLSI based broth microdilution method
Assay type: functional
Settings: not given
Outline: as §1

SMILES | MIC [µg/mL]
CC(C)(C)C(=O)Nc1nc(C(F)(F)F)c(-c2csc(Nc3cc(C(=O)O)cc(C(F)(F)F)c3)n2)s1 | 32

System: Bacillus subtilis
Assay: Bactericidal activity against Bacillus subtilis ATCC 6633 assessed as reduction in microbial growth measured after 18 hrs by CLSI based broth microdilution method
Assay type: functional
Settings: not given
Outline: as §3

SMILES | MBC [µg/mL]
CC(C)(C)C(=O)Nc1nc(C(F)(F)F)c(-c2csc(Nc3cc(C(=O)O)cc(C(F)(F)F)c3)n2)s1 | 16

System: Klebsiella pneumoniae
Assay: Synergistic antibacterial activity against Klebsiella pneumoniae ATCC 13833 incubated for 18 to 24 hrs in presence of colistin by broth microdilution method
Assay type: functional
Settings: time 18-24 hrs

SMILES | MAC [µg/mL]
CC(C)(C)C(=O)Nc1nc(C(F)(F)F)c(-c2csc(Nc3cc(C(=O)O)cc(C(F)(F)F)c3)n2)s1 | >64

System: Streptococcus pyogenes
Assay: Bactericidal activity against Streptococcus pyogenes ATCC 12344 assessed as reduction in microbial growth measured after 18 hrs by CLSI based broth microdilution method
Assay type: functional
Settings: not given
Outline: as §3

SMILES | MBC [µg/mL]
CC(C)(C)C(=O)Nc1nc(C(F)(F)F)c(-c2csc(Nc3cc(C(=O)O)cc(C(F)(F)F)c3)n2)s1 | 4

System: not listed separately
Assay: Cytotoxicity against human HeLa cells assessed as reduction in cell viability by MTT assay
Assay type: toxicity, cell-based
Settings: not given
Outline: as §4

SMILES | CC50 [µM]
CC(C)(C)C(=O)Nc1nc(C(F)(F)F)c(-c2csc(Nc3cc(C(=O)O)cc(C(F)(F)F)c3)n2)s1 | > 50

System: Staphylococcus aureus
Assay: Bactericidal activity against Staphylococcus aureus ATCC 25923 assessed as reduction in microbial growth measured after 18 hrs by CLSI based broth microdilution method
Assay type: functional
Settings: not given
Outline: as §3

SMILES | MBC [µg/mL]
CC(C)(C)C(=O)Nc1nc(C(F)(F)F)c(-c2csc(Nc3cc(C(=O)O)cc(C(F)(F)F)c3)n2)s1 | < 32

System: Streptococcus pyogenes
Assay: Antibacterial activity against Streptococcus pyogenes ATCC 12344 assessed as reduction in microbial growth measured after 18 hrs by CLSI based broth microdilution method
Assay type: functional
Settings: not given
Outline: as §2

SMILES | MIC [µg/mL]
CC(C)(C)C(=O)Nc1nc(C(F)(F)F)c(-c2csc(Nc3cc(C(=O)O)cc(C(F)(F)F)c3)n2)s1 | 4

System: Acinetobacter baumannii
Assay: Synergistic antibacterial activity against Acinetobacter baumannii ATCC 17978 incubated for 18 to 24 hrs in presence of colistin by broth microdilution method
Assay type: functional
Settings: time 18-24 hrs

SMILES | MAC [µg/mL]
CC(C)(C)C(=O)Nc1nc(C(F)(F)F)c(-c2csc(Nc3cc(C(=O)O)cc(C(F)(F)F)c3)n2)s1 | >64

System: rhinovirus A16
Assay: microbe, parasite or virus in culture
Settings: Rhinovirus A, HeLa, 48 h

SMILES | IC50 [µM]
CC(C)(C)C(=O)Nc1nc(C(F)(F)F)c(-c2csc(Nc3cc(C(=O)O)cc(C(F)(F)F)c3)n2)s1 | 9.52

System: Staphylococcus aureus
Assay: Bactericidal activity against methicillin-resistant Staphylococcus aureus ATCC 43300 assessed as reduction in microbial growth measured after 18 hrs by CLSI based broth microdilution method
Assay type: functional
Settings: not given

SMILES | MBC [µg/mL]
CC(C)(C)C(=O)Nc1nc(C(F)(F)F)c(-c2csc(Nc3cc(C(=O)O)cc(C(F)(F)F)c3)n2)s1 | > 64

System: Enterococcus faecium
Assay: Bactericidal activity against Vancomycin resistant Enterococcus faecium SI-1831 assessed as reduction in microbial growth measured after 18 hrs by CLSI based broth microdilution method
Assay type: functional
Settings: not given

SMILES | MBC [µg/mL]
CC(C)(C)C(=O)Nc1nc(C(F)(F)F)c(-c2csc(Nc3cc(C(=O)O)cc(C(F)(F)F)c3)n2)s1 | > 64

System: Staphylococcus epidermidis
Assay: Bactericidal activity against linezolid-resistant Staphylococcus epidermidis SI-1266 assessed as reduction in microbial growth measured after 18 hrs by CLSI based broth microdilution method
Assay type: functional
Settings: not given

SMILES | MBC [µg/mL]
CC(C)(C)C(=O)Nc1nc(C(F)(F)F)c(-c2csc(Nc3cc(C(=O)O)cc(C(F)(F)F)c3)n2)s1 | 64

System: Staphylococcus warneri
Assay: Bactericidal activity against oxacillin-resistant Staphylococcus warneri SI-5/2011 assessed as reduction in microbial growth measured after 18 hrs by CLSI based broth microdilution method
Assay type: functional
Settings: not given

SMILES | MBC [µg/mL]
CC(C)(C)C(=O)Nc1nc(C(F)(F)F)c(-c2csc(Nc3cc(C(=O)O)cc(C(F)(F)F)c3)n2)s1 | > 64

System: Staphylococcus warneri
Assay: Antibacterial activity against oxacillin-resistant Staphylococcus warneri SI-5/2011 assessed as reduction in microbial growth measured after 18 hrs by CLSI based broth microdilution method
Assay type: functional
Settings: not given
Outline: as §1

SMILES | MIC [µg/mL]
CC(C)(C)C(=O)Nc1nc(C(F)(F)F)c(-c2csc(Nc3cc(C(=O)O)cc(C(F)(F)F)c3)n2)s1 | 16

System: Staphylococcus aureus
Assay: Antibacterial activity against Staphylococcus aureus ATCC 25923 assessed as reduction in microbial growth measured after 18 hrs by CLSI based broth microdilution method
Assay type: functional
Settings: not given
Outline: as §2

SMILES | MIC [µg/mL]
CC(C)(C)C(=O)Nc1nc(C(F)(F)F)c(-c2csc(Nc3cc(C(=O)O)cc(C(F)(F)F)c3)n2)s1 | 16

System: Pseudomonas aeruginosa
Assay: Synergistic antibacterial activity against Pseudomonas aeruginosa ATCC 27853 incubated for 18 to 24 hrs in presence of colistin by broth microdilution method
Assay type: functional
Settings: time 18-24 hrs

SMILES | MAC [µg/mL]
CC(C)(C)C(=O)Nc1nc(C(F)(F)F)c(-c2csc(Nc3cc(C(=O)O)cc(C(F)(F)F)c3)n2)s1 | >64

System: Staphylococcus aureus
Assay: Antibacterial activity against methicillin-resistant Staphylococcus aureus ATCC 43300 assessed as reduction in microbial growth measured after 18 hrs by CLSI based broth microdilution method
Assay type: functional
Settings: not given
Outline: as §1

SMILES | MIC [µg/mL]
CC(C)(C)C(=O)Nc1nc(C(F)(F)F)c(-c2csc(Nc3cc(C(=O)O)cc(C(F)(F)F)c3)n2)s1 | 8
